The values that follow come from ChEMBL document CHEMBL3232993, “Design, synthesis, and structure-activity relationship of a novel series of GluN2C-selective potentiators” (J Med Chem, 2014).

For assay [1], the target named is T1, Glutamate NMDA receptor; Grin1/Grin2c (Rattus norvegicus) (UniProt P35439+Q00961). The experiment in a line: Potentiation of rat recombinant GluN1/GluN2C expressed in Xenopus laevis oocytes assessed as increase in glutamate/glycine-induced current response at 30 uM by two-electrode voltage clamp technique relative to control. The class given is cell-based. The method, boiled down: (§1)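 Two-electrode voltage clamp at −40 mV on Xenopus oocytes coexpressing GluN1 with GluN2A, 2B, 2C or 2D. […] Compounds came from 20 mM DMSO stocks, with 0.05–0.5% final DMSO. Some GluN2A oocytes were injected with K-BAPTA to limit current run-up. Recording solution was pH 7.4, 23 °C.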

In assay [2] the target is T2, Glutamate NMDA receptor; Grin1/Grin2a (Rattus norvegicus) (UniProt P35439+Q00959). The experiment in a line: Potentiation of rat recombinant GluN1/GluN2A expressed in Xenopus laevis oocytes assessed as increase in glutamate/glycine-induced current response at 30 uM by two-electrode voltage clamp technique relative to control. The class given is cell-based. The method, boiled down: as §1

Assay [3] addresses T3, Glutamate NMDA receptor; Grin1/Grin2b (Rattus norvegicus) (UniProt P35439+Q00960). The experiment in a line: Potentiation of rat recombinant GluN1/GluN2B expressed in Xenopus laevis oocytes assessed as increase in glutamate/glycine-induced current response at 30 uM by two-electrode voltage clamp technique relative to control. The class given is cell-based. The method, boiled down:
as §1

Assay [4] addresses Ionotropic glutamate receptor NMDA 1/2D (Rattus norvegicus, UniProt P35439+Q62645). The experiment in a line: Inhibition of rat recombinant GluN1/GluN2D expressed in Xenopus laevis oocytes assessed as reduction in current response. The class given is cell-based.
For assay [5], the target named is T4, Ionotropic glutamate receptor NMDA 1/2D (Rattus norvegicus) (UniProt P35439+Q62645). The experiment in a line: Potentiation of rat recombinant GluN1/GluN2D expressed in Xenopus laevis oocytes assessed as increase in glutamate/glycine-induced current response at 30 uM by two-electrode voltage clamp technique relative to control. The class given is cell-based. Summed up: as §1
In general terms: Two-electrode voltage clamp holds a large cell at a set potential and records current.

In assay [6] the target is Glutamate NMDA receptor; Grin1/Grin2b (Rattus norvegicus, UniProt P35439+Q00960). As to the kind of experiment: Inhibition of rat recombinant GluN1/GluN2B expressed in Xenopus laevis oocytes assessed as reduction in current response. The class given is cell-based.
The target in assay [7] is Glutamate NMDA receptor; Grin1/Grin2a (Rattus norvegicus, UniProt P35439+Q00959). As to the kind of experiment: Inhibition of rat recombinant GluN1/GluN2A expressed in Xenopus laevis oocytes assessed as reduction in current response. The class given is cell-based.
For assay [8], the target named is T2, Glutamate NMDA receptor; Grin1/Grin2a (Rattus norvegicus). As to the kind of experiment: Activity at rat recombinant GluN1/GluN2A expressed in Xenopus laevis oocytes assessed as current response at 100 uM relative to control.
For assay [9], the target named is T3, Glutamate NMDA receptor; Grin1/Grin2b (Rattus norvegicus). As to the kind of experiment: Activity at rat recombinant GluN1/GluN2B expressed in Xenopus laevis oocytes assessed as current response at 100 uM relative to control.
Assay [10] has as its target T4, Ionotropic glutamate receptor NMDA 1/2D (Rattus norvegicus). As to the kind of experiment: Activity at rat recombinant GluN1/GluN2D expressed in Xenopus laevis oocytes assessed as current response at 100 uM relative to control.
Assay [11] has as its target Glutamate NMDA receptor; Grin1/Grin2c (Rattus norvegicus, UniProt P35439+Q00961). The experiment in a line: Potentiation of rat recombinant GluN1/GluN2C expressed in Xenopus laevis oocytes assessed as increase in glutamate/glycine-induced current response by two-electrode voltage clamp technique relative to control. The class given is cell-based.
Assay [12] has as its target T1, Glutamate NMDA receptor; Grin1/Grin2c (Rattus norvegicus). The experiment in a line: Potentiation of rat recombinant GluN1/GluN2C expressed in Xenopus laevis oocytes assessed as increase in glutamate/glycine-induced current response at 100 uM by two-electrode voltage clamp technique relative to control. The class given is cell-based. The method, boiled down:
as §1

For assay [13], the species on record is Homo sapiens. The experiment in a line: Potentiation of recombinant serotonin receptor (unknown origin).
The species named for assay [14] is Homo sapiens. As to the kind of experiment: Potentiation of recombinant GABA receptor (unknown origin).
The target of assay [15] is Glutamate receptor ionotropic, kainate 2 (Rattus norvegicus) (UniProt P42260). As to the kind of experiment: Potentiation of recombinant homomeric GluK2 receptor (rat) at 120 uM relative to control.
Assay [16] addresses T1, Glutamate NMDA receptor; Grin1/Grin2c (Rattus norvegicus). As to the kind of experiment: Potentiation of rat recombinant GluN1/GluN2C expressed in Xenopus laevis oocytes assessed as glutamate-induced current response at 68 uM by two-electrode voltage clamp technique. The class given is cell-based.
The target is the same in assay [17]. The experiment in a line: Effect on rat recombinant GluN1/GluN2C expressed in Xenopus laevis oocytes assessed as reversal potential of glycine/glutamate-induced current response (reference value: -5.1 +/- 0.8 mV). The class given is cell-based. Summed up:
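Reversal potential of GluN1/GluN2C currents in cRNA-injected Xenopus oocytes by two-electrode voltage clamp. […] Recording solution was Ba²⁺-containing HEPES saline, pH 7.4, 23 °C.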

Assay [18] shares this target. As to the kind of experiment: Potentiation of rat recombinant GluN1/GluN2C expressed in Xenopus laevis oocytes assessed as glycine-induced current response at 68 uM by two-electrode voltage clamp technique. The class given is cell-based.
For assay [19] the target is unchanged. The experiment in a line: Potentiation of rat recombinant GluN1/GluN2C expressed in Xenopus laevis oocytes assessed as glutamte/glycine-induced current response at 20 uM at 30 mV. The class given is cell-based.
Assay [20] is filed under the species Homo sapiens. The experiment in a line: Potentiation of recombinant kainate receptor (unknown origin).
For assay [21], the species on record is Homo sapiens. As to the kind of experiment: Potentiation of recombinant purinergic receptor (unknown origin).
Assay [22] has as its target T1, Glutamate NMDA receptor; Grin1/Grin2c (Rattus norvegicus). The experiment in a line: Potentiation of rat recombinant GluN1/GluN2C expressed in Xenopus laevis oocytes assessed as glutamte/glycine-induced current response at 20 uM at -40 mV. The class given is cell-based.
The target of assay [23] is Glutamate receptor 1 (Rattus norvegicus) (UniProt P19490). The experiment in a line: Potentiation of recombinant homomeric GluA1 AMPA receptor (rat) at 30 uM relative to control.
Assay [24] addresses T1, Glutamate NMDA receptor; Grin1/Grin2c (Rattus norvegicus). The experiment in a line: Agonist activity at rat recombinant GluN1/GluN2C expressed in Xenopus laevis oocytes by two-electrode voltage clamp technique relative to control. The class given is cell-based.
Assay [25] is filed under the species Homo sapiens. The experiment in a line: Potentiation of recombinant nicotinic receptor (unknown origin).
Assay [26] is filed under the species Homo sapiens. The experiment in a line: Potentiation of recombinant glycine receptor (unknown origin).

The structures appear in SMILES notation. Activity calls are given as the source filed them. No cut-off for these calls is given here.

Sequence of Glutamate receptor ionotropic, kainate 2 (Rattus norvegicus) (P42260 whole entry, looked up): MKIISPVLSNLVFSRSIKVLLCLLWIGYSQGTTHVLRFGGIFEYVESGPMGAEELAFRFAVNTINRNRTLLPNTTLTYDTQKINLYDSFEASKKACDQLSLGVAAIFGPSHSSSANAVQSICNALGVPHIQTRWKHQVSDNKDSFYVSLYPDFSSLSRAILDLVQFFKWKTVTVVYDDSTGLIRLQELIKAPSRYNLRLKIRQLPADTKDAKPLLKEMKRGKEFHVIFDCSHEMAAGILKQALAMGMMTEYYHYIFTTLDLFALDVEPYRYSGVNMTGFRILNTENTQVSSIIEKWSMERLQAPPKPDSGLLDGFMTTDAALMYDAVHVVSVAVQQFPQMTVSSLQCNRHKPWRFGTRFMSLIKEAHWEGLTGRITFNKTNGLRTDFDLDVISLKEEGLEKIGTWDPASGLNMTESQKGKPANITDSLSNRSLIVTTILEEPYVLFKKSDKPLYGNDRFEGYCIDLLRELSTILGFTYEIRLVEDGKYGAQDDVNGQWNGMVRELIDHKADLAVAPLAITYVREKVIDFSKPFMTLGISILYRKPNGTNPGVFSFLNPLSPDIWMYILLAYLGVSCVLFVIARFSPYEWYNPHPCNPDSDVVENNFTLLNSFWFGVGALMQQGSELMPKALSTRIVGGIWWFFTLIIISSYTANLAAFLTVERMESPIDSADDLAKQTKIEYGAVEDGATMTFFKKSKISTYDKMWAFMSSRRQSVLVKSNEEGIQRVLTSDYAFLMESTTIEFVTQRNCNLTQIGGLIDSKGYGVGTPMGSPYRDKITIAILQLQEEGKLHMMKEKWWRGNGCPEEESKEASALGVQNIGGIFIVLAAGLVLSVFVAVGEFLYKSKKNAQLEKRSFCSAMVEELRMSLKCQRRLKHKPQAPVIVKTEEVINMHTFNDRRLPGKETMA
Sequence of Glutamate receptor 1 (Rattus norvegicus) (P19490 whole entry, looked up): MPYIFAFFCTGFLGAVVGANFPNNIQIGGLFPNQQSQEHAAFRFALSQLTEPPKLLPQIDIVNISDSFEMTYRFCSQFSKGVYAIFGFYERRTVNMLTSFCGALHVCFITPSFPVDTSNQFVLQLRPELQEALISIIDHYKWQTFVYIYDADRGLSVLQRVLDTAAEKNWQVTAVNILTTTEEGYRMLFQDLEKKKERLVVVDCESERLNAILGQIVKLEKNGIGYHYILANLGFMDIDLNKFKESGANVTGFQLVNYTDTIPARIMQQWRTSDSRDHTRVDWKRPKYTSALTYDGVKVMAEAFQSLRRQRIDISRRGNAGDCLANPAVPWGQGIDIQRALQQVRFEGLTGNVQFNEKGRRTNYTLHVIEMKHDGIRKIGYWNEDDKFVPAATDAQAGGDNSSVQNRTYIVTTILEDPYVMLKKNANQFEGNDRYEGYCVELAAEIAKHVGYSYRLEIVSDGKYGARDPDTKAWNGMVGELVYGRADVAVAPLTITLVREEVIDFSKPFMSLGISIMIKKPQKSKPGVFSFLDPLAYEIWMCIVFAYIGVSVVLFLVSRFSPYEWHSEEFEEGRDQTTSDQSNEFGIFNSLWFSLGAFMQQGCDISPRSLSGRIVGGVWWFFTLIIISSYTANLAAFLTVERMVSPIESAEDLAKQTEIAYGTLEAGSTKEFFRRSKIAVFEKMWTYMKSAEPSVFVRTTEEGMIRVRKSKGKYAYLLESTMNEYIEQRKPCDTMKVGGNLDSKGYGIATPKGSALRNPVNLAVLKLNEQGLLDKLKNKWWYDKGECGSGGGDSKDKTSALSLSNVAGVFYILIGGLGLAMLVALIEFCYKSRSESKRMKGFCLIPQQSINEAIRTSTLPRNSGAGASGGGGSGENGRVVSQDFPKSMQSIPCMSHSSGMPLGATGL

On to `COC(=O)c1ccc(C2C(C(=O)c3ccncc3)=C(O)C(=O)N2CCc2cccc3ccccc23)cc1` (stereo not drawn), for which the Activity in assay [1] worked out at 34%; in assay [2], 44%; in assay [3], 20%; in assay [5], 18%. Besides, the IC50 (in general, the point on the concentration scale where inhibition reaches its midpoint) in assay [4] amounted to 5.7 µM; in [6], 7.2 µM; in assay [7] it was 18 µM.

`COC(=O)c1ccc(C2C(C(=O)c3cccc(O)c3)=C(O)C(=O)N2CCc2c[nH]c3ccccc23)cc1` (stereo not drawn): the Activity worked out at 169% in [1], 89% in assay [2], 65% in assay [3] and 69% in assay [5]. For the same molecule, the max activation in [1] is 176%. Further, the residual activity (in general, the share of the control activity or signal that is left under treatment) was 76% in assay [8], 42% in [9] and 48% in [10]. In assay [11], the EC50 – broadly, the concentration needed to bring the measured effect to its halfway point – was determined as 7 µM.

`COC(=O)c1ccc(C2C(C(=O)C(C)C)=C(O)C(=O)N2CCc2c[nH]c3ccccc23)cc1` (stereo not drawn): the Activity is 95% in assay [2], 87% in assay [3] and 89% in assay [5]. The max activation in [12] was 119%. In assay [11], the EC50 came out at 61 µM.

Consider `COC(=O)c1ccc(C2C(C(C)=O)=C(O)C(=O)N2CCc2c[nH]c3ccccc23)cc1` (stereo not drawn), for which the result (in the assay filed under Homo sapiens [13]; in the assay filed under Homo sapiens [14]; in [16]; in [18]; in the assay filed under Homo sapiens [20]; in the assay filed under Homo sapiens [21]) was inactive. The outcome (in assay [24]; in the assay filed under Homo sapiens [25]; in the assay filed under Homo sapiens [26]) was inactive. In addition, the Activity in [1] was 196%; in [15], 95%; in assay [17], -5 mV; in assay [19] it was 180%; in [22] it was 202%; in assay [23], 97%. In addition, the results for the max activation in assay [1] and in [12] were 275% and 238%, respectively.
